Assay results: ChEMBL document CHEMBL4831478, “Bispecific Estrogen Receptor α Degraders Incorporating Novel Binders Identified Using DNA-Encoded Chemical Library Screening” (J Med Chem, 2021)
The source made the active and inactive calls. No cut-off for these calls is given here.

Columns and labels:
Estrogen receptor [1] = biological target: T1, Estrogen receptor (Homo sapiens, UniProt P03372); assay: Binding affinity to recombinant His-tagged ERalpha LBD (307 to 554 residue) (unknown origin) expressed in Escherichia coli preincubated for 15 mins followed by ligand addition and measured after 1 hr by fluorescent polarization assay
T1 sequence (P03372 whole entry): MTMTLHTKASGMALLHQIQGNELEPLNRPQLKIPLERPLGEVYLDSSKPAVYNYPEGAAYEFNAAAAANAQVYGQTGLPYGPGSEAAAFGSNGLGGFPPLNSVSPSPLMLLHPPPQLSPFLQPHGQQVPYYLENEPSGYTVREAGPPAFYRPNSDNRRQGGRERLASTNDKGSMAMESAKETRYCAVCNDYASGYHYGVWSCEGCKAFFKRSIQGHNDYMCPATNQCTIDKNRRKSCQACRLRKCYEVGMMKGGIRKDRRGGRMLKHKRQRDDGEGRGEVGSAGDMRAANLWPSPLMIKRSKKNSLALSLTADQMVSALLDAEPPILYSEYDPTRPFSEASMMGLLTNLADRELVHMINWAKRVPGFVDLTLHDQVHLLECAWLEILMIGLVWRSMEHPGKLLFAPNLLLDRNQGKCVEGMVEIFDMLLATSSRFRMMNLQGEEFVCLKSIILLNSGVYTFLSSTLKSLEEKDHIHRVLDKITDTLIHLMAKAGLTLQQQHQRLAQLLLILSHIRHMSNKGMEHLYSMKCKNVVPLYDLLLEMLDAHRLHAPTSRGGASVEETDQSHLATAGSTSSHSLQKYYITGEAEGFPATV
Procedure, shortened: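 ERα LBD (aa 307–554), WT or D538G, S463P, Y537S, with N-terminal Avi-Tev-His tag, expressed in E. coli T7 Express (20 °C, 12 h, IPTG). Purified by Ni-NTA then size exclusion. Compound preincubated with protein 15 min, fluorescent ligand added, 1 h at room temperature. FP read ex 485/em 535 nm; duplicate runs averaged.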

MCF7 [2] = assay: Antiproliferative activity against human MCF7 cells assessed as growth inhibition preincubated with estradiol for 30 mins followed by compound addition and measured after 72 hrs by CellTiter-Glo assay; assay type: functional
MCF7 [3] = assay: Antiproliferative activity against human MCF7 cells assessed as growth inhibition preincubated with estradiol for 30 mins followed by compound addition and measured after 7 days by CellTiter-Glo assay; assay type: functional; conditions: MCF7, 168 h, time 7 day
Procedure, shortened: (§1)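 MCF7 cells seeded in hormone-deprived media for 72 h. All wells except minimum-signal controls received 0.1 nM estradiol for 30 min, then compound in a 10-point dose series. Incubated 7 days at 37 °C, 5% CO2; ATP content read by CellTiter-Glo 2.0. Duplicate runs averaged.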

Estrogen receptor [4] = biological target: T1, Estrogen receptor; assay: Induction of ERalpha degradation in human MCF7 cells assessed as decrease in ERalpha protein expression incubated for 48 hrs by Western blot analysis; assay type: cell-based
MCF7 [5] = assay: Antiproliferative activity against human MCF7 cells assessed as reduction in cell viability preincubated with estradiol for 30 mins followed by compound addition and measured after 7 days by CellTiter-Glo assay; assay type: functional, cell-based; procedure, shortened: as §1
[6] = biological target: T2, Estrogen receptor (Homo sapiens) (UniProt P03372); assay: Induction of ERalpha degradation in human MCF7 cells assessed as reduction in ERalpha expression at 1 uM after 2 hrs by Western blotting analysis; assay type: cell-based
T2 sequence (whole entry): T1 sequence (P03372 whole entry)
Procedure, shortened: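 MCF7 cells in hormone-deprived media (agonist mode) or full-serum media (antagonist mode) were treated with 1 μM compound over a 48 h time course. Cells were lysed and ERα was detected by western blot, with tubulin as the normalizer.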

Estrogen receptor [7] = biological target: T1, Estrogen receptor; assay: Induction of ERalpha degradation in human MCF7 cells assessed as decrease in ERalpha protein expression preincubated for 2 hrs followed by compound washout and measured after 22 hrs by Western blotting analysis; assay type: cell-based
Procedure, shortened: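 MCF7 in-cell western: 2 h compound treatment, washout, cells collected 22 h later, compared with continuous 24 h treatment; ERα normalized to tubulin.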

Estrogen receptor [8] = biological target: T1, Estrogen receptor; assay: Induction of ERalpha degradation in human MCF7 cells assessed as decrease in ERalpha protein expression incubated for 48 hrs in presence of VHL298 by Western blotting analysis; assay type: cell-based
Procedure, shortened: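 MCF7 in-cell western for ERα normalized to tubulin after dose titration co-treated with VHL298 at 5 μM, 48 h total treatment before collection.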

[9] = biological target: T2, Estrogen receptor (Homo sapiens); assay: Induction of ERalpha degradation in human T47D cells assessed as decrease in ERalpha protein expression incubated for 24 hrs by Western blotting analysis; assay type: cell-based
Procedure, shortened: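 T47D cells were treated with increasing doses for 24 h. Lysates were western blotted with rabbit anti-ERα, and actin served as the loading control. DC50 was read from the dose series.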

MCF7 [10] = assay: Antiproliferative activity against human MCF7 cells assessed as growth inhibition incubated for 7 days by CellTiter-Glo assay; assay type: functional; conditions: MCF7, 168 h, time 7 day
Procedure, shortened: (§2)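 Breast lines from ATCC, maintained in ATCC-specified media, treated with increasing compound doses in full-serum (complete) media for 7 days. Relative cell number measured by CellTiter-Glo ATP read-out.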

T47D = assay: Antiproliferative activity against human T47D cells assessed as growth inhibition incubated for 7 days by CellTiter-Glo assay; assay type: functional; conditions: 168 h, time 7 day; procedure, shortened: as §2
MDA-MB-231 = assay: Antiproliferative activity against human MDA-MB-231 cells assessed as growth inhibition incubated for 7 days by CellTiter-Glo assay; assay type: functional; conditions: MDA-MB-231, 168 h, time 7 day; procedure, shortened: as §2
[11] = Cytotoxicity against human MCF-10A cells assessed as growth inhibition incubated for 7 days by CellTiter-Glo assay; assay type: cell-based; conditions: time 7 day; procedure, shortened: as §2
[12] = Solubility of compound; assay type: physicochemical
[13] = Microsomal stability in human liver microsomes assessed as intrinsic clearance measured upto 60 mins; assay type: ADME, Microsome; conditions: read-out: CLH
Procedure, shortened: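 Compounds at 2 μM final incubated with pooled human or male mouse liver microsomes. Percent remaining measured at 0, 15, 30, 45 and 60 min and used to calculate in vitro half-life.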

[14] = Volume of distribution at steady state in CD1 mouse at 0.3 mg/kg, iv administered as cassette dosing […]; assay type: ADME, organism-based; conditions: in vivo, read-out: Vdss
[15] = Cmax in CD1 mouse at 10 mg/kg, sc administered as single dose […]; assay type: ADME, organism-based; design: route subcutaneous, dose 10 mg/kg; conditions: in vivo
[16] = AUCinfinity in CD1 mouse at 10 mg/kg, sc administered as single dose […]; assay type: ADME, organism-based; design: route subcutaneous, dose 10 mg/kg; conditions: in vivo
[17] = Half life in CD1 mouse at 10 mg/kg, sc administered as single dose […]; assay type: ADME, organism-based; conditions: in vivo
MCF7 [18] = assay: Antitumor activity against human MCF7 cells xenografted in CD1 mouse assessed as tumor growth inhibition at 10 mg/kg, sc administered once daily for 28 days by caliper method; assay type: functional; conditions: 672 h, time 28 day, read-out: TGI
Procedure, shortened: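 Mice implanted with 17β-estradiol pellets (0.18 mg) 2 days before sc right-flank inoculation of 10×10^6 MCF-7 cells in PBS/Matrigel (50:50). Randomized at mean tumor 165 mm³, 8 per group. Dosed 10 mg/kg sc qd; fulvestrant reference 3 mg/mouse sc weekly. Caliper measurements twice weekly, V = 0.5a×b². TGI from medians. Body weight recorded before each dosing.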

[19] = Drug uptake in CD1 mouse tumor xenografted with human MCF7 cells 10 mg/kg, sc measured after 3 hrs post last dose; conditions: in vivo
[20] = Drug uptake in CD1 mouse plasma xenografted with human MCF7 cells 10 mg/kg, sc measured after 3 hrs post last dose; conditions: in vivo

Cc1ncsc1-c1ccc([C@@H](C)NC(=O)[C@@H]2C[C@@H](O)CN2C(=O)[C@H](NC(=O)COCCOCc2cn(CCOc3ccc(N(Cc4cccc(O)c4Cl)CC4(c5ccccc5F)CCCC4)cc3)nn2)C(C)(C)C)cc1
IC50 (Estrogen receptor [1]): 0.053 µM | GI50 (MCF7 [2]): > 10 µM | GI50 (MCF7 [3]): 0.03 µM | DC50 (Estrogen receptor [4]): 0.006 µM | EC50 (MCF7 [5]): 0.014 µM | Activity [6]: Active | DC50 (Estrogen receptor [7]): 0.037 µM | DC50 (Estrogen receptor [8]): 0.014 µM | Activity [9]: Active | GI50 (MCF7 [10]): 0.0138 µM | GI50 (T47D): 0.171 µM | GI50 (MDA-MB-231): > 10 µM | GI50 at 168 h [11]: > 10 µM | solubility [12]: < 0.2 µM | microsomal CLint [13]: 59 µL/min/mg | Vd [14]: 4.82 L/kg | Cmax [15]: 2.13 µM | AUC(0-inf) [16]: 14.6 µM·h | half-life [17]: 17 h | inhibition in vivo at 10 mg/kg (MCF7 [18]): 30.8% | Drug uptake [19]: Active | Drug uptake [20]: Active
